Test results reported in ChEMBL document CHEMBL3244172, “Easily hydrolyzable, water-soluble derivatives of (+/-)-alpha-5-[1-(indol-3-yl)ethyl]-2-methylamino-delta2-thiazoline-4-one, a novel antiviral compound” (J Med Chem, 1979).
Activity calls are given as the source filed them. No cut-off for these calls is given here.

Key:
Influenza A virus [1] = experiment: Antiviral activity against Influenza A virus Port Chalmers/1/73 (H3N2) infected in MDCK cells at 1 mg/ml by agar diffusion method; format: functional; settings: read-out: DIZ
Outline: (§1)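 Agar diffusion: compounds were diluted to 1 mg/mL in Eagle's MEM from stocks of 10 mg/mL in water or 100 mg/mL in DMSO. 0.02 mL went into 6 mm wells cut in the agar overlay above infected monolayers (influenza in MDCK, Coxsackie B1 in HeLa). Read-out was the diameter (mm) of the plaque-free inhibition zone around each well.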

Influenza A virus [2] = experiment: Antiviral activity against Influenza A virus Port Chalmers/1/73 (H3N2) infected in MDCK cells assessed as plaque reduction after 3 days by agar diffusion method; format: functional
Outline: (§2)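 Plaque reduction: varying compound concentrations were put in the agar overlay above infected monolayers. Coxsackie B1/HeLa was incubated 42 h at 37 °C; influenza/MDCK 3 days at 33 °C. PDD50 is the lowest concentration giving ≥50% fewer plaques than untreated controls.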

Coxsackievirus B1 [3] = experiment: Antiviral activity against Coxsackievirus B1 infected in human HeLa cells at 1 mg/ml by agar diffusion method; format: functional; settings: Enterovirus B; read-out: DIZ; outline: as §1
Coxsackievirus B1 [4] = experiment: Antiviral activity against Coxsackievirus B1 infected in human HeLa cells assessed as plaque reduction after 42 hrs by agar diffusion method; format: functional; outline: as §2
[5] = Cytotoxicity against MDCK cells infected with Influenza A virus Port Chalmers/1/73 (H3N2) after 3 days by carbol fuchsin staining-based assay; format: cell-based, Canis lupus familiaris; settings: dog
Outline: (§3)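 MDCK monolayers infected with influenza had compound in the agar overlay and were incubated 3 days at 33 °C. Monolayers were stained with carbol fuchsin or neutral red. MCC is the lowest concentration causing morphological cell abnormalities.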

[6] = Cytotoxicity against human HeLa cells infected with Coxsackievirus B1 after 42 hrs by carbol fuchsin staining-based assay; format: cell-based
Outline: (§4)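 HeLa monolayers infected with Coxsackie B1 under an agar overlay holding varying compound concentrations, incubated 37 °C, 42 h. Monolayers stained with carbol fuchsin or neutral red. MCC is the lowest concentration causing morphological abnormalities.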

Influenza A virus [7] = experiment: Antiviral activity against Influenza A virus Port Chalmers/1/73 (H3N2) infected in MDCK cells assessed as plaque reduction up to 100 ug/ml after 3 days by agar diffusion method; format: functional, organism-based; outline: as §2
Coxsackievirus B1 [8] = experiment: Antiviral activity against Coxsackievirus B1 infected in human HeLa cells assessed as plaque reduction up to 100 ug/ml after 42 hrs by agar diffusion method; format: functional, organism-based
Outline: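 Compound mixed at varying concentrations into the agar overlay above Coxsackie B1-infected HeLa monolayers. Incubated 37 °C for 42 h. PDD50 is the lowest concentration giving ≥50% fewer plaques than untreated controls.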

MDCK = experiment: Cytotoxicity against MDCK cells infected with Influenza A virus Port Chalmers/1/73 (H3N2) up to 100 ug/ml after 3 days by carbol fuchsin staining-based assay; format: cell-based, Canis lupus familiaris; settings: dog, 72 h; outline: as §3
HeLa = experiment: Cytotoxicity against human HeLa cells infected with Coxsackievirus B1 up to 100 ug/ml after 42 hrs by carbol fuchsin staining-based assay; format: cell-based; outline: as §4
[9] = Solubility in water; format: physicochemical; settings: buffer
[10] = Stability in unbuffered aqueous solutions at pH >6 assessed as compound hydrolysis; format: physicochemical; settings: unbuffered aqueous solution
[11] = Stability in unbuffered aqueous solutions at pH >6 assessed as compound decarboxylation; format: physicochemical
[12] = Stability in aqueous solutions at neutral pH; format: physicochemical; settings: buffer
Mustela putorius furo [13] = experiment: Toxicity in ferret infected with Influenza A virus Port Chalmers/1/73 (H3N2) assessed as change in body weight at 7 mg/kg administered intranasally 7 times on day 0 and 9 times on day 1 to day 3 measured after 7 days relative to untreated control; format: organism-based; design: dose 7 mg/kg; settings: in vivo, inhaled_or_intranasal, 168 h
Outline: (§5)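 Infected ferrets (700–1500 g, groups of three, untreated controls) were dosed intranasally each hour with 0.2 mL of a 50 mg/mL solution in distilled water: 7 doses on day 0 and 9 on days +1 to +3. Body weight was recorded throughout and expressed as % change.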

Mustela putorius furo [14] = experiment: Toxicity in ferret infected with Influenza A virus Port Chalmers/1/73 (H3N2) assessed as change in body weight at 14 mg/kg administered intranasally 7 times on day 0 and 9 times on day 1 to day 3 measured after 7 days relative to untreated control; format: organism-based; design: dose 14 mg/kg; settings: in vivo, inhaled_or_intranasal, 168 h; outline: as §5
Mustela putorius furo [15] = experiment: Toxicity in ferret infected with Influenza A virus Port Chalmers/1/73 (H3N2) assessed as change in body weight at 13 mg/kg administered intranasally 7 times on day 0 and 9 times on day 1 to day 3 measured after 7 days relative to untreated control; format: organism-based; design: dose 13 mg/kg; settings: in vivo, inhaled_or_intranasal, 168 h; outline: as §5
Influenza A virus [16] = experiment: Antiviral activity against Influenza A virus Port Chalmers/1/73 (H3N2) infected in ferret assessed as reduction in rectal temperature at 7 to 14 mg/kg administered intranasally 7 times on day 0 and 9 times on day 1 to day 3 relative to untreated control; format: functional; settings: dose mg/kg 7-14
Outline: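 Ferrets (700–1500 g), three per group, infected intranasally on day 0 with influenza A/Port Chalmers/1/73 (H3N2). Dosed 0.2 mL of 50 mg/mL solution in distilled water by intranasal instillation, unanaesthetized, starting 2 h post-infection and repeated hourly. Untreated and ribavirin-treated groups served as controls. Rectal temperature readings >39.5 °C and >40.0 °C were counted on days +1 to +4.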

Influenza A virus [17] = experiment: (§6) Antiviral activity against Influenza A virus Port Chalmers/1/73 (H3N2) infected in ferret assessed as reduction in viral excretion by measuring hemagglutination units per ml at 7 mg/kg administered intranasally 7 times on day 0 and 9 times on day 1 to day 3 measured on day 3 relative to untreated control; format: functional
Outline: (§7)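 Ferrets (700–1500 g, groups of three, untreated control group) were infected intranasally on day 0. Unanaesthetized animals received 0.2 mL of a 50 mg/mL solution in distilled water intranasally, from 2 h post-infection, hourly: 7 doses on day 0 and 9 daily on days +1 to +3. Nasal washings were titrated for hemagglutination with 0.5% washed chicken erythrocytes (HAU/mL) on days +2 to +4.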

Influenza A virus [18] = experiment: as §6, with “day 2” for “day 3”; format: functional; outline: as §7
Influenza A virus [19] = experiment: as §6, with “on day 4 relative to” for “on day 3 relative to”; format: functional; outline: as §7
Influenza A virus [20] = experiment: as §6, with “at 13” for “at 7”, “day 2” for “day 3”; format: functional; outline: as §7
Influenza A virus [21] = experiment: as §6, with “at 13” for “at 7”; format: functional; outline: as §7
Influenza A virus [22] = experiment: as §6, with “ml at 13 mg/kg administered” for “ml at 7 mg/kg administered”, “on day 4 relative to” for “on day 3 relative to”; format: functional; outline: as §7
Influenza A virus [23] = experiment: as §6, with “at 14” for “at 7”, “day 2” for “day 3”; format: functional; outline: as §7
Influenza A virus [24] = experiment: as §6, with “at 14” for “at 7”; format: functional; outline: as §7
Influenza A virus [25] = experiment: as §6, with “ml at 14 mg/kg administered” for “ml at 7 mg/kg administered”, “on day 4 relative to” for “on day 3 relative to”; format: functional; outline: as §7
Influenza A virus [26] = experiment: Antiviral activity against Influenza A virus Port Chalmers/1/73 (H3N2) infected in ferret assessed as serum antibody response to virus infection at 16 mg/kg administered intranasally 7 times on day 0 and 9 times on day 1 to day 3 by serum antibody response test relative to untreated control; format: functional, organism-based; design: dose 16 mg/kg
Outline: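 Dosing was as in the other ferret groups: infected ferrets, hourly intranasal 0.2 mL of 50 mg/mL in water, 7 doses on day 0 and 9 on days +1 to +3. Blood was taken by cardiac puncture under Penthrane/N2O/O2 before and 10 days after infection. Sera were KIO4-treated to remove nonspecific inhibitors, then tested by hemagglutination inhibition against the infecting virus.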

## CNC1=NC(=O)C(C(C)c2cn(C(=O)OC(C)CN(C)C)c3ccccc23)S1 (racemic)
Influenza A virus [1]
  zone of inhibition at 1000 µg/mL: 31 mm
Influenza A virus [2]
  PDD50: 0.5 µg/mL
Coxsackievirus B1 [3]
  zone of inhibition at 1000 µg/mL: 25 mm
Coxsackievirus B1 [4]
  PDD50: 20 µg/mL
[5]
  MCC at 72 h: 10 µg/mL
[6]
  MCC at 42 h: 100 µg/mL

## OC(c1ccccc1)c1nc2ccccc2[nH]1 (centres undefined)
Coxsackievirus B1 [3]
  zone of inhibition at 1000 µg/mL: 25 mm
Coxsackievirus B1 [4]
  PDD50: 20 µg/mL
[6]
  MCC at 42 h: > 100 µg/mL

## CNC1=NC(=O)C(C(C)c2cn(C(=O)OCC(C)(C)[N+](C)(C)C)c3ccccc23)S1.[I-] (racemic)
Influenza A virus [7]
  Activity: inactive
Coxsackievirus B1 [8]
  Activity: inactive
MDCK
  Activity: Non-toxic
HeLa
  Activity: Non-toxic

## CNC1=NC(=O)C(C(C)c2cn(C(=O)OC(C)CN(C)C)c3ccccc23)S1.Cl (racemic)
[9]
  solubility: soluble
[10]
  Stability: Unstable
[11]
  Stability: Unstable

## CCSC(=O)n1cc(C(C)C2SC(NC)=NC2=O)c2ccccc21 (racemic)
Influenza A virus [7]
  Activity: inactive
Coxsackievirus B1 [8]
  Activity: inactive
MDCK
  Activity: Non-toxic
HeLa
  Activity: Non-toxic

## CNC1=NC(=O)C(C(C)c2cn(C(=O)c3ccccc3C(=O)[O-])c3ccccc23)S1.[Na+] (racemic)
[9]
  solubility: soluble
[12]
  Stability: Stable

## CNC1=NC(=O)C(C(C)c2cn(C(=O)OCC(C)(C)N3CCOCC3)c3ccccc23)S1 (racemic)
Influenza A virus [1]
  zone of inhibition at 1000 µg/mL: 26 mm
Influenza A virus [2]
  PDD50: 2 µg/mL
Coxsackievirus B1 [3]
  zone of inhibition at 1000 µg/mL: 24 mm
Coxsackievirus B1 [4]
  PDD50: 5 µg/mL
[5]
  MCC at 72 h: 30 µg/mL
[6]
  MCC at 42 h: 100 µg/mL

## CNC1=NC(=O)C(C(C)c2cn(C(=O)CCC(=O)OC)c3ccccc23)S1 (racemic)
Influenza A virus [7]
  Activity: inactive
Coxsackievirus B1 [8]
  Activity: inactive
MDCK
  Activity: Non-toxic
HeLa
  Activity: Non-toxic

## NC(=O)c1ncn([C@@H]2O[C@H](CO)[C@@H](O)[C@H]2O)n1 [RIBAVIRIN]
Influenza A virus [1]
  zone of inhibition at 1000 µg/mL: 30 mm
Influenza A virus [2]
  PDD50: 2 µg/mL
Mustela putorius furo [13]
  Activity: -4.5%
Mustela putorius furo [14]
  Activity: -22.2%
Mustela putorius furo [15]
  Activity: -20.1%
Influenza A virus [16]
  T: >39.5 °C
Influenza A virus [17]
  Activity: <4 HAU/ml
Influenza A virus [18]
  Activity: <4 HAU/ml
Influenza A virus [19]
  Activity: <4 HAU/ml
Influenza A virus [20]
  Activity: <4 HAU/ml
Influenza A virus [21]
  Activity: 12 HAU/ml
Influenza A virus [22]
  Activity: <4 HAU/ml
Influenza A virus [23]
  Activity: <4 HAU/ml
Influenza A virus [24]
  Activity: <4 HAU/ml
Influenza A virus [25]
  Activity: <4 HAU/ml
[5]
  MCC at 72 h: > 100 µg/mL

## CNC1=NC(=O)C(C(C)c2cn(C(=O)OCC(C)(C)N(C)C)c3ccccc23)S1 (racemic) [listing 1 of 2 here]
Influenza A virus [1]
  zone of inhibition at 1000 µg/mL: 30 mm
Influenza A virus [2]
  PDD50: 0.3 µg/mL
Coxsackievirus B1 [3]
  zone of inhibition at 1000 µg/mL: 35 mm
Coxsackievirus B1 [4]
  PDD50: 20 µg/mL
[5]
  MCC at 72 h: 3 µg/mL
[6]
  MCC at 42 h: 100 µg/mL

## CNC1=NC(=O)C(C(C)c2cn(C(=O)OCc3ccccc3)c3ccccc23)S1 (racemic)
Influenza A virus [7]
  Activity: inactive
Coxsackievirus B1 [8]
  Activity: inactive
MDCK
  Activity: Non-toxic
HeLa
  Activity: Non-toxic

## CNC1=NC(=O)C(C(C)c2cn(C(=O)OCC(C)(C)N(C)C)c3ccccc23)S1 (racemic) [listing 2 of 2 here]
Influenza A virus [26]
  Activity: Active
